# Assay outcomes: PubChem, The Scripps Research Institute Molecular Screening Center
# CHRM4 PAM: CHRM4 positive allosteric modulation | P08173 | CHO-K1 hM4/Gqi5, Fluo-8 calcium fluorescence, ACh EC20; 0% = ACh EC20, 100% = maximal ACh | activation, % at 3 µM | 0.4% of 360,000 active | AID 624126;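 active = activation above its plate's cutoff, the mean activation of sample wells plus 3 SD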
# Target sequence (P08173 whole entry, looked up): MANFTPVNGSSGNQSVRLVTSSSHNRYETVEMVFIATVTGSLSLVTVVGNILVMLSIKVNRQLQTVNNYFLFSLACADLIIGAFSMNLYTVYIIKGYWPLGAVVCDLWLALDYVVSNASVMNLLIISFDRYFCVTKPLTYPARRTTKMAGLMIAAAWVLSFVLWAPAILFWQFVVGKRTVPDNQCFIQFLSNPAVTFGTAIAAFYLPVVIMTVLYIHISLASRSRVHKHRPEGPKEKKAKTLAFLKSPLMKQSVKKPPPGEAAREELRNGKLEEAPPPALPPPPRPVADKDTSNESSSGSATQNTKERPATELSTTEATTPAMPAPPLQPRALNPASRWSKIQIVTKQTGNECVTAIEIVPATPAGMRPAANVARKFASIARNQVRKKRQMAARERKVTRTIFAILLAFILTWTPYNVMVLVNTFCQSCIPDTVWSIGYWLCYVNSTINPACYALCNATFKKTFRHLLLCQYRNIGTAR
# M5 antag: CHRM5 antagonism in calcium assay | P08912 | CHO-hM5 cells, Fluo-8 calcium fluorescence, ACh EC80 | inhibition, % at 3 µM | 0.59% of 360,000 active;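 active = inhibition above a per-plate cutoff, the mean of that plate's test compounds plus 3 SD, cut at about 27% in these data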;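 note: 0% = acetylcholine EC80 with DMSO and 100% = DMSO without agonist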
# M5 ag: CHRM5 agonism in calcium assay; CHO-K1 hM5 cells, Fluo-8 calcium fluorescence; 0% DMSO wells, 100% maximal acetylcholine response; 0.19% of 360,000 active; P08912; activation, % at 3 µM;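 active = activation above the run's mean over test compounds plus 3 SD, cut at about 23% in these data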;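 note: signal is peak over basal fluorescence ratio across the kinetic read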
# M4 ag: agonists of human muscarinic M4 receptor (CHRM4); P08173; CHO-K1 hM4/Gqi5, Fluo-8 calcium fluorescence; vehicle 0%, full acetylcholine response 100%; activation, % at 3 µM; 0.14% of 360,000 active;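 active = activation above the run mean over all test wells plus 3 SD, cut at about 32% in these data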;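 note: peak over basal fluorescence ratio per well then scaled between controls; 0% = DMSO wells and 100% = acetylcholine at EC100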
# CHRM5 PAM: CHRM5 positive allosteric modulation; CHO-K1 hM5, Fluo-8 calcium, ACh EC20 PAM; 0% = ACh EC20, 100% = ACh EC100; activation, % at 3 µM; 0.3% of 360,000 active; AID 624038;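 active = activation above the run cutoff, the mean activation of all test compounds plus 3 SD, cut at about 18% in these data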
#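 Assay system: CHO-K1 hM5 cells / Incubation: Fluo-8 loading 80 min at 37 °C plus 30 min room temperature / Technique: Fluo-8 calcium dye fluorescence, kinetic read / Repeats: single replicate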
# M4 antag: CHRM4 antagonism in calcium assay; P08173; CHO-hM4 cells, ACh EC80, Fluo-8 calcium fluorescence; inhibition, % at 3 µM; 0.73% of 360,000 active; AID 624125;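 active = inhibition above its plate's cutoff, the mean inhibition of sample wells plus 3 SD, cut at about 27% in these data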;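 note: 0% = acetylcholine EC80 with DMSO and 100% = DMSO without agonist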
# The depositor's hits bear a star. An excerpt weighted towards active compounds, which were near 1.8% of everything screened.
SMILES,CHRM4 PAM,M5 antag,M5 ag,M4 ag,CHRM5 PAM,M4 antag
O=C(CC1CCCCC1)NCc1ccccn1,3,7,2,0,-2,0
COc1ccc(OCCCC(=O)N(C)CC(=O)Nc2ccccc2Cl)cc1,9,-9,2,6,0,-18
O=C(c1ccccc1)C(O)C(c1ccccc1)N1CCOCC1 (stereo not drawn),-19,20,-1,0,-5,1
CCCN(CCC)Cc1c(C(=O)N/N=C/c2ccoc2)nnn1-c1nonc1N,0,3,-2,1,6,2
Cn1ncc([N+](=O)[O-])c1C(=O)NC1CCCCC1,6,12,-5,1,2,3
O=C(NC(=S)Nc1ccccc1F)C1CCCCC1,-1,0,-6,-1,2,-1
CCc1ccc(OCC(=O)Nc2ccc(-c3cc4ccccc4oc3=O)c(OC)c2)cc1,-20,31*,2,6,-15,15
CCOc1ccccc1NC(=O)CSc1nc2ccccc2c(=O)n1CC1CCCO1 (stereo not drawn),-6,7,-4,4,-1,-3
COc1cc(C=C2C(=O)C=CC2=O)ccc1O,-4,-2,4,0,7,31*
Cn1cc([C@@H]2C[C@H]3CN(Cc4cccc(Cl)c4)C(=O)[C@]34CCCN24)c2ccccc21,-12,12,-3,3,-7,30*
CC(C)(C)C(=O)/C=c1\s/c(=C\c2ccc(-c3ccc([N+](=O)[O-])cc3)o2)c(=O)n1CC(=O)NC(N)=O,-9,32*,9,9,-12,17
CN(C)CCN(Cc1cccs1)c1ccccn1,-17,7,-1,1,-17,27*
CC(C)NS(=O)(=O)c1ccc(NC(=O)C(C)Oc2ccc(C(=O)c3ccccc3)cc2)cc1 (stereo not drawn),-46,47*,65*,117*,-17,71*
CSc1ccc(/C=N/NC(=O)CN2CCN(Cc3ccccc3)CC2)cc1,-15,1,-3,0,3,24
Cc1cccc(C)c1C(O)c1ncc(-c2ccccc2Cl)[nH]1 (stereo not drawn),-1,6,-3,2,-1,-10
CCc1ccc(S(=O)(=O)Nc2c(C)nc3nc[nH]n3c2=O)cc1,5,4,8,2,38*,-10
Cn1c(CCN2CCN(c3ccccn3)CC2)nc2cc(NC(=O)COc3ccc(Cl)cc3)ccc21,-14,27*,-5,22,-16,21
COc1ccc(NC2=C(Cl)C(=O)N(c3ccccc3)C2=O)c(OC)c1,-6,-3,2,2,-1,-3
COc1cccc(CNC(=O)CCC2CCCN(C3CCOCC3)C2)c1 (stereo not drawn),3,15,-5,0,-6,8
NC(=O)c1ccsc1NC(=O)COC(=O)/C=C/c1ccccc1[N+](=O)[O-],-8,20,5,23,-40,31*
COc1ccc(N2CCN(C(=O)c3cccn4c(=O)c5ccccc5nc34)CC2)cc1,4,3,3,1,-3,-3
Cc1c(NC(=O)c2cc(-c3cccs3)nc3ccccc23)c(=O)n(-c2ccccc2)n1C,-12,27*,4,13,-19,20
O=C(COC(=O)c1ccc(F)c(S(=O)(=O)N2CCOCC2)c1)NCCc1ccccc1,21*,0,2,2,-2,-28
O=C(NNC(=O)C1CC(=O)N(Cc2ccccc2)C1)c1ccc(Br)cc1 (stereo not drawn),-1,29*,-5,1,-7,0
Cc1ccnc(NS(=O)(=O)c2ccc(NC(=O)c3ccc(N4C(=O)CCC4=O)cc3)cc2)n1,6,-5,4,0,6,4
SMILES,CHRM4 PAM,M5 antag,M5 ag,M4 ag,CHRM5 PAM,M4 antag
O=[N+]([O-])c1cc([N+](=O)[O-])c(Oc2cccc3ccccc23)cc1NN1CCCCC1,30*,-13,3,2,9,-3
CCCCCCN[C@H]1CCC2C3CC=C4C[C@@H](O)CC[C@]4(C)C3CC[C@@]21C (stereo partly drawn),-12,12,-10,12,-18,37*
C(=N\c1nc2ccccc2n1CCN1CCCCC1)/c1ccc2c(c1)OCO2,10,-4,-3,1,23*,6
CCOc1ccc2cc(S(=O)(=O)N3CCCCC3)ccc2c1,0,4,-4,1,-1,12
CCn1c(CNc2ccccc2Cl)nnc1SCCN1CCCCC1,-19,1,-8,1,-7,33*
Fc1ccc(-c2nc3c4ccccc4ccn3c2CC2CCCCC2)cc1,6,-2,2,-1,15,-5
Fc1ccc(C2=CC(c3ccco3)n3ncnc3N2)cc1 (stereo not drawn),-1,7,2,2,-8,2
CC(C)Cn1c(-c2ccccc2F)n[nH]c1=S,18,46*,-4,1,2,8
O=C1CCC/C(=N/NC(=O)c2sc3ccccc3c2Cl)C1,-17,17,24*,23,-11,21
CC12C=CC(=O)C=C1CCC1C2C(O)CC2(C)C1CCC2(O)C(=O)CO (stereo not drawn),-17,15,-1,1,-18,88*
CNc1ncnc2c1ncn2[C@H]1CN(Cc2ccncc2)C[C@@H](CO)O1,3,-3,1,1,3,1
COc1ccccc1NC(=O)CN1C(=O)COc2ccc(C)cc21,-2,-2,7,5,0,-2
COc1ccc(N2CCN(c3ccc(NC(=O)c4ccc5c(c4)OCO5)cc3C#N)CC2)cc1,29*,-2,-2,1,7,-10
Cc1ccc2c(Cl)c(C(=O)NCC(c3ccco3)N3CCCC3)sc2c1 (stereo not drawn),-6,27*,-8,-1,-12,3
CC(C(O)C12CC3CC(CC(C3)C1)C2)N1CCCCC1 (stereo not drawn),-19,6,-11,0,-1,40*
CC[N+](CC)(CC)CC(=O)Nc1c(C)cccc1C,-10,-4,30*,1,-15,35*
CCOC(=O)Cn1nc(C)n(-c2cccc(Cl)c2)c1=O,24,-5,6,3,19*,-12
Cc1ccc(C(=O)C(C)OC(=O)Cc2c[nH]c3ccccc23)cc1 (stereo not drawn),2,11,-4,0,2,-3
c1ccc(-n2cnc3ccccc32)nc1,0,14,-3,0,-3,-5
COC(=O)c1ccccc1NC(=O)c1onc(C)c1Cl,2,2,-2,-1,4,1
Cc1cc(N2CCN(C(C(=O)NC3CCCC3)c3ccc(-c4ccccc4)cc3)CC2)c2ccccc2n1 (stereo not drawn),-2,8,-5,1,-9,-7
